The results in this text go back to ChEMBL document CHEMBL4368914, “Tricyclic Indazoles-A Novel Class of Selective Estrogen Receptor Degrader Antagonists” (J Med Chem, 2019).

Each structure is given as a SMILES string. A value given as a limit tells only on which side of the number the result lay.

Data set [1] is described as follows: Volume of distribution at steady state in rat at 0.5 mg/kg, iv or 1 mg/kg, po. It is filed as ADME, organism-based. As to conditions: in vivo, read-out: Vdss. The essentials: (§1)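 Single IV dose of 0.5 mg/kg and oral dose of 1 mg/kg in rat and dog. Both routes were formulated in 5% DMSO:95% hydroxypropyl β-cyclodextrin (30% w/v), at 1 mL/kg IV and 4 mL/kg PO.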

In data set [2] the test system is Mus musculus. Put plainly: In vivo antagonist activity at ERalpha in tumor of human MCF7 cells xenografted in SCID CB17 mouse assessed as reduction in normalized PR levels at 5 mg/kg, po administered once daily for 3 days measured after 24 hrs post last dose by Western blot analysis relative to control. It is filed as functional. Also noted: scale not given: the % may be the effect or the level left. The essentials:
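Male SCID mice carried a 0.5 mg/21 day s.c. estrogen pellet, with 5x10^6 MCF-7 cells implanted s.c. in the hind flank 24 h later. Groups of 5 were randomised at 0.5–0.8 cm³ and gavaged once daily for 3 d in PEG400/Captisol/water vehicle at 10 ml/kg. Tumours were taken 24 h post-dose, and PR was read by Western blot normalized to vinculin.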
A general note: Xenograft models place foreign cells or tissue in a host animal.

The target in data set [3] is Cytochrome P450 3A4 (Homo sapiens, UniProt P08684). Put plainly: Inhibition of CYP3A4 in human liver microsomes. It is filed as ADME. The essentials: (§2)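 High-throughput human liver microsome assay across a panel of five CYP isoforms, giving IC50.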
Sequence of Cytochrome P450 3A4 (P08684 whole entry, canonical isoform): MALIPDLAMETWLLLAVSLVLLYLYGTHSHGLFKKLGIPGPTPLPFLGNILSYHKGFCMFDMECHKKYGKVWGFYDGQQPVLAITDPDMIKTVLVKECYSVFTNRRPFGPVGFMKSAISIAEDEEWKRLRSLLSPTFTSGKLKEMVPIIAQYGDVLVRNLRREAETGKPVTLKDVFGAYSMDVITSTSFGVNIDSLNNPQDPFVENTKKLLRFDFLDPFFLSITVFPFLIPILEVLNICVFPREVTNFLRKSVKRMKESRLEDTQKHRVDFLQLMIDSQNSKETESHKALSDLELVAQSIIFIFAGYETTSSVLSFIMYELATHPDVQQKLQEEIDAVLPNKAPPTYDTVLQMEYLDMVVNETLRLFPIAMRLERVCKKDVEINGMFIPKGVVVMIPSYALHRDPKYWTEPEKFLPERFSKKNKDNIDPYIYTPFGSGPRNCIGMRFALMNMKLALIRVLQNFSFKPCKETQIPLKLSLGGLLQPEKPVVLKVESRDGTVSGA
(Liver microsomes are a subcellular fraction often used to study metabolism.)

Data set [4] in a line: Stability in pH 7.4 deuterated buffer by 1H NMR spectroscopy. It counts as physicochemical. The essentials: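 Compound diluted from a 25 mM DMSO-d6 stock to a final 1 mM in each deuterated buffer. Followed by ¹H NMR (500 MHz, water suppression, 64 scans) and LC-MS at 0, 24, 72 and 192 h (8 days).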
Data set [5] deals with T1, Estrogen receptor (Homo sapiens, UniProt P03372).
T1 sequence (P03372 whole entry): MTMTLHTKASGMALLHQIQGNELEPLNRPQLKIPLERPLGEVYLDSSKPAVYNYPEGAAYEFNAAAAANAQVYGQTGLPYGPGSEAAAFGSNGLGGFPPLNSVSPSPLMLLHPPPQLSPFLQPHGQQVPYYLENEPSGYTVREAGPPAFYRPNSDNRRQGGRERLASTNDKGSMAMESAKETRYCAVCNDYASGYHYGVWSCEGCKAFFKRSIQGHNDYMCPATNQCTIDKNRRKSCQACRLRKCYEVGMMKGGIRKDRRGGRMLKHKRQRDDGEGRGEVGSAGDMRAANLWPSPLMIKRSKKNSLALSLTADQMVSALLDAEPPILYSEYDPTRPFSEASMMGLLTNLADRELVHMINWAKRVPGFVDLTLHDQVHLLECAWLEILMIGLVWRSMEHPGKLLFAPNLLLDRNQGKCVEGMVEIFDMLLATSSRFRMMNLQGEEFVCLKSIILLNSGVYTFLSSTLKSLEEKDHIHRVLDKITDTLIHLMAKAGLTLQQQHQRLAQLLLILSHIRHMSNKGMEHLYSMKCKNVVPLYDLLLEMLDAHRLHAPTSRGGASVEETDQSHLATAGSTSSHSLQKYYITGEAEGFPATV
Put plainly: Induction of ERalpha degradation in human MCF7 cells assessed as reduction in ERalpha protein expression after 5 hrs in absence of […] tamoxifen by formaldehyde-staining based assay. It counts as cell-based.

Data set [6] is described as follows: Oral bioavailability in rat at 1 mg/kg. It counts as ADME, organism-based. As to conditions: in vivo. The method, boiled down:
as §1

For data set [7], the target named is T2, Cytochrome P450 1A2 (Homo sapiens, UniProt P05177).
T2 sequence (P05177 whole entry): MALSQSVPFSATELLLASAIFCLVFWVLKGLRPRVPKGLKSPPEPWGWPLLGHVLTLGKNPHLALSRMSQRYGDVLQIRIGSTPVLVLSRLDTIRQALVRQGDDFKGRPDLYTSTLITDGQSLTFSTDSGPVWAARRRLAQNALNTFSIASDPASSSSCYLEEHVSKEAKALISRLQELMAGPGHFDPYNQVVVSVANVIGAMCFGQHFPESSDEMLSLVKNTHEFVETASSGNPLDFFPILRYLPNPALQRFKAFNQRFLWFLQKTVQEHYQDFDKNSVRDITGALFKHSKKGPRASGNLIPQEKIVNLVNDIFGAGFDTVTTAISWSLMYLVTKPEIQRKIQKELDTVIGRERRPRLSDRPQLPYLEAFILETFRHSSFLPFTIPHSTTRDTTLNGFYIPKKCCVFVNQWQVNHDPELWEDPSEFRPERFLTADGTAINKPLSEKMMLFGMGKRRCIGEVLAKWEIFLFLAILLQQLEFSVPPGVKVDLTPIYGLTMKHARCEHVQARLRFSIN
Put plainly: Inhibition of CYP1A2 in human liver microsomes. It is filed as ADME. The essentials: as §2

Data set [8] in a line: Fraction unbound in Alderley Park Han Wistar rat plasma by equilibrium dialysis. It counts as ADME, cell-free. The method, boiled down:
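Equilibrium dialysis from DMSO stock in 10% plasma, either Alderley Park Han Wistar rat plasma or human plasma.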
On the technique in general: Equilibrium dialysis compares concentrations on both sides of a semipermeable membrane.

A short description of data set [9]: Half life in dog at 0.5 mg/kg, iv or 1 mg/kg, po. It is filed as ADME, organism-based, Canis lupus familiaris. The note with it: in vivo. The essentials: as §1
The nature of data set [10]: Clearance in dog at 0.5 mg/kg, iv or 1 mg/kg, po. It is filed as ADME, organism-based, Canis lupus familiaris. As to conditions: in vivo. The method, boiled down:
as §1

The target of data set [11] is T3, Estrogen receptor (Homo sapiens) (UniProt P03372).
T3 sequence (whole entry): T1 sequence (P03372 whole entry)
Put plainly: Induction of ERalpha degradation in human MCF7 cells after 24 hrs by Western blot analysis. It counts as cell-based. The method, boiled down: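 MCF-7 cells in phenol red-free RPMI1640 with 5% charcoal-stripped FCS and 2 mmol/L glutamine (37 °C, 5% CO₂) exposed to a range of concentrations for 24 h. Total protein extracted and immunoblotted with anti-ER (SP1) and GAPDH antibodies diluted in 5% milk-PBS-Tween. Detection by enhanced chemiluminescent HRP substrate and imager.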

Data set [12] in a line: Apparent permeability in human Caco2 cells at 10 uM. It is filed as ADME, cell-based. As to conditions: Caco-2. The method, boiled down:
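Compound at 10 μM incubated on cultured Caco-2 or MDCK cells. Permeability was measured apical-to-basolateral and basolateral-to-apical, and efflux ratio was taken as (B to A)/(A to B).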

Data set [13] relates to MCF7. Put plainly: Antitumor activity against human MCF7 cells xenografted in SCID CB17 mouse assessed as tumor growth inhibition at 20 mg/kg, po administered once daily and measured on day 20 of dosing relative to control. As to conditions: read-out: TGI.
Data set [14] is described as follows: Clearance in rat at 0.5 mg/kg, iv or 1 mg/kg, po. As to conditions: in vivo. It counts as ADME, organism-based. The essentials: as §1
The target in data set [15] is T3, Estrogen receptor (Homo sapiens). Nature of the data set: Antagonist activity at ERalpha in human MCF7 cells assessed as inhibition of estradiol-driven cell growth measured after overnight incubation by SYTOX green-based assay. The essentials:
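MCF-7 cells grown at 37 °C, 5% CO₂, humidified, in phenol red-free RPMI1640 with 5% charcoal-stripped FCS and 2 mmol/L glutamine. Compounds held as 10 mmol/L DMSO stocks under nitrogen. Proliferation read in the presence of 0.1 nM estradiol.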

The target of data set [16] is Cytochrome P450 2D6 (Homo sapiens, UniProt P10635). Nature of the data set: Inhibition of CYP2D6 in human liver microsomes. It is filed as ADME. The essentials: as §2
Sequence of Cytochrome P450 2D6 (P10635 whole entry): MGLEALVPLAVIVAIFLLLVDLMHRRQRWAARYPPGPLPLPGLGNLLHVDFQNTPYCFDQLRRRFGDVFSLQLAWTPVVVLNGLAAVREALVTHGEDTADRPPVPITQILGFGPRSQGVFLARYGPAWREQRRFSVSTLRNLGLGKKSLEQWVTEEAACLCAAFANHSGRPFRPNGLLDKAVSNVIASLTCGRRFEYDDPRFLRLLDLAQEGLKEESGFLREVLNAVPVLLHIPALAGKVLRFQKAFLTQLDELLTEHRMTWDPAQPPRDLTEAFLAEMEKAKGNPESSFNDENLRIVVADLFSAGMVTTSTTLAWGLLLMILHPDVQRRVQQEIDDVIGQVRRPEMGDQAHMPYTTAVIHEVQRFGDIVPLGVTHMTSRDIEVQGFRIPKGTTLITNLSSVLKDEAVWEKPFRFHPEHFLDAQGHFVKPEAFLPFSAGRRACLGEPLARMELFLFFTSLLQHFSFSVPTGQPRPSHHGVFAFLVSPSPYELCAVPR
Data set [17] addresses T1, Estrogen receptor. Put plainly: Induction of ERalpha degradation in human MCF7 cells assessed as reduction in ERalpha protein expression after 5 hrs by formaldehyde-staining based assay. It counts as cell-based.
The nature of data set [18]: Lipophilicity, log D of the compound at pH 7.4 by shake flask method. It counts as physicochemical. As to conditions: buffer. The method, boiled down: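 Shake-flask measurement of logD at pH 7.4.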

For orientation: IC50 means the concentration at which inhibition is half-maximal. What is called bioavailability is dose-corrected exposure relative to a reference, in per cent. Broadly, the fraction unbound is free concentration divided by total concentration. As a reminder, the half-life is the time needed for the level to fall by half in the phase considered. Usually Papp stands for a coefficient for how fast a substance crosses the barrier. By logD is commonly meant lipophilicity at a set pH, counting ionised and neutral species.

Take `C[C@@H]1Cc2c(ccc3[nH]ncc23)[C@@H](c2c(F)cc(/C=C/C(=O)O)cc2F)N1CC(C)(C)F`: the Vd in data set [1] is 1.6 L/kg. Moreover, the Activity in data set [2] is 74%; in data set [11] it was “Dose-dependent effect”; in data set [15] it was “Dose-dependent effect”. Besides, the IC50 in data set [3] was 13 µM; in data set [5], 0.000251 µM; in data set [7] it was more than 30 µM; in [16], more than 30 µM; in data set [17], 0.000251 µM. In addition, the Stability entry in data set [4] was “Stable”. Moreover, the bioavailability in data set [6] was 31%. This molecule came in with an unbound share (fraction unbound) in data set [8] of 0.0083. The molecule further showed a half-life in data set [9] of 6.1 h. Further, the figures for the clearance in data set [10] and in data set [14] were 5.9 mL/min/kg and 23 mL/min/kg, respectively. The Papp at 10 µM in data set [12] was 6.9 ×10⁻⁶ cm/s. Also, the inhibition in vivo at 20 mg/kg in data set [13] stood at 80%. The logD in data set [18] turned out to be 2.6.
